Results taken from publication PMC2897717 (Journal of cerebral blood flow and metabolism : official …, 2009).

How the values were obtained:
[1] = tested on: dopamine D2/D3 receptors; assay: Multiple-injection; format: in vivo, rhesus monkey (Macaca mulatta)
[2] = Multiple-injection; format: in vivo, rhesus monkey (Macaca mulatta)
Method in brief: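 Three labeled/unlabeled radioligand injections were given i.v. in 0.9% NaCl within a session under 3 hours, with no decay correction. The model used K1, k2, fNDkon, koff and Bmax shared across injections, with molar arterial parent plasma as input and a blood-volume term. Levenberg–Marquardt fitting was run per ROI and across regions. Cerebellum was fitted as 1CM [K1,k2] or 2CM [K1,k2,Bmax] with fNDkon and koff fixed from other regions.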

[3] = baboon, MI experiments; ref Delforge et al, 1999; cited from earlier work
[4] = averaged across all brain regions

Structure (SMILES) | Estimated maximum receptor occupancy, injection 1 ([1]; experiment M1a, m1 2.0 nmol) | Estimated maximum receptor occupancy, injection 2 ([1]; experiment M1a, m2 13.1 nmol) | Estimated maximum receptor occupancy, injection 3 ([1]; experiment M1a, m3 100 nmol) | Estimated maximum receptor occupancy, injection 1 ([1]; experiment M2a, m1 0.7 nmol) | Estimated maximum receptor occupancy, injection 2 ([1]; experiment M2a, m2 10.6 nmol) | K1, mean [2, 4] | k2, tissue-to-plasma efflux constant, mean [2, 4] | ND distribution volume (VND = K1/k2) ([2]; from mean K1 and k2) | VND [3]
C=CCN1CCC[C@H]1CNC(=O)c1cc(CCCF)cc(OC)c1OC [^18F-fallypride, (S)-N-[(1-allyl-2-pyrrolidinyl)methyl]-5 (3-[18F]fluoropropyl) 2,3-dimethoxybenzamide] | 13% | 64% | 98% | 12% | 77% | 0.48 ± 0.15 mL/cm^3/min | 0.54 ± 0.10 min⁻¹ | 0.9 mL/cm^3 | 
CCN1CCCC1CNC(=O)c1cc([76Br])cc(OC)c1OC (stereo not drawn) [^76Br-FLB457] |  |  |  |  |  |  |  |  | 0.35 mL/cm^3
